{"source": "ChEMBL document CHEMBL1255218", "about": "“Development of molecular probes for the human 5-HT(6) receptor” (J Med Chem, 2010)", "key": {"[1]": {"biological_target": "T1, 5-hydroxytryptamine receptor 6 (Homo sapiens, UniProt P50406)", "T1 sequence (P50406 whole entry)": "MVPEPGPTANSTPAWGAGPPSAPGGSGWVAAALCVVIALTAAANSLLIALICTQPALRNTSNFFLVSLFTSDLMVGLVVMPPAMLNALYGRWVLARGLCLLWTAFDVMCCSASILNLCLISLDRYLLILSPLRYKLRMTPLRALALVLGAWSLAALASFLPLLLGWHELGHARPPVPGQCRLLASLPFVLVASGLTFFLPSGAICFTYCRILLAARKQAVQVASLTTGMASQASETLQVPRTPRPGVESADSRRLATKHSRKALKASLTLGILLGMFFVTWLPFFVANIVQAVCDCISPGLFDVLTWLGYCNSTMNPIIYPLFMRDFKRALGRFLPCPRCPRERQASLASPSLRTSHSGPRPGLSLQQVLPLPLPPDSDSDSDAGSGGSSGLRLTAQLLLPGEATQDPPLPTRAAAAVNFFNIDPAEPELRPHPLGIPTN", "test": "Binding affinity to human 5HT6 receptor expressed in COS7 cells assessed as emission fluorescence intensity", "type": "cell-based", "details": "COS-7"}, "[2]": {"biological_target": "T1, 5-hydroxytryptamine receptor 6", "test": "Displacement of [3H]LSD from human 5HT6 receptor expressed in HEK293 cells", "type": "cell-based", "method_in_brief": "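Membranes from HEK-293 cells stably expressing human 5-HT6R, in 50 mM Tris-HCl, 10 mM MgCl2, 0.5 mM EDTA, pH 7.4. Incubated 60 min at 37 °C with 2.5 nM [3H]LSD and competitor (10^-5 to 10^-10 M). Nonspecific binding defined with 100 μM serotonin. Filtered on 0.5% PEI-soaked filters; scintillation count. Ki by Cheng-Prusoff; 2-4 experiments in triplicate.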"}, "[3]": {"biological_target": "T1, 5-hydroxytryptamine receptor 6", "test": "Binding affinity to human 5HT6 receptor assessed as emission fluorescence intensity"}}, "note": "The source made the active and inactive calls. The calls are words filed in the database; no cut-off is given here."}
{"smiles": "COc1ccc(N(S(=O)(=O)c2sc3ccc(Cl)cc3c2C)S(=O)(=O)c2cccc3c(N(C)C)cccc23)cc1N1CCNCC1", "values": [{"measurement": "Activity", "setting": "[1]", "result": 19, "unit": "a.u."}, {"measurement": "Ki", "setting": "[2]", "result": 27, "unit": "nM"}]}
{"smiles": "COc1ccc(NS(=O)(=O)c2sc3ccc(Cl)cc3c2C)cc1N1CCN(CCCCCCCCNS(=O)(=O)c2cccc3c(N(C)C)cccc23)CC1", "values": [{"measurement": "Activity", "setting": "[1]", "result": "> 1000", "unit": "a.u."}, {"measurement": "Ki", "setting": "[2]", "result": 447, "unit": "nM"}]}
{"smiles": "COc1ccc(NS(=O)(=O)c2sc3ccc(Cl)cc3c2C)cc1N1CCN(S(=O)(=O)c2cccc3c(N(C)C)cccc23)CC1", "values": [{"measurement": "Activity", "setting": "[1]", "result": 730, "unit": "a.u."}, {"measurement": "Ki", "setting": "[2]", "result": 165, "unit": "nM"}]}
{"smiles": "Cc1c(S(=O)(=O)Nc2ccc(OCCCCCCCCNS(=O)(=O)c3cccc4c(N(C)C)cccc34)c(N3CCNCC3)c2)sc2ccc(Cl)cc12", "values": [{"measurement": "Activity", "setting": "[1]", "result": 700, "unit": "a.u."}, {"measurement": "Ki", "setting": "[2]", "result": 741, "unit": "nM"}]}
{"smiles": "COc1ccc(NS(=O)(=O)c2sc3ccc(Cl)cc3c2C)cc1N1CCN(CCCCCCNS(=O)(=O)c2cccc3c(N(C)C)cccc23)CC1", "values": [{"measurement": "Activity", "setting": "[1]", "result": "> 1000", "unit": "a.u."}, {"measurement": "Ki", "setting": "[2]", "result": 266, "unit": "nM"}]}
{"smiles": "COc1ccc(NS(=O)(=O)c2cccc3c(N(C)C)cccc23)cc1N1CCN(CCCCNS(=O)(=O)c2cccc3c(N(C)C)cccc23)CC1", "values": [{"measurement": "Activity", "setting": "[1]", "result": "> 1000", "unit": "a.u."}, {"measurement": "Ki", "setting": "[2]", "result": 175, "unit": "nM"}]}
{"smiles": "COc1ccc(N(S(=O)(=O)c2cccc3c(N(C)C)cccc23)S(=O)(=O)c2cccc3c(N(C)C)cccc23)cc1N1CCNCC1", "values": [{"measurement": "Activity", "setting": "[1]", "result": 35, "unit": "a.u."}, {"measurement": "Ki", "setting": "[2]", "result": 135, "unit": "nM"}]}
{"smiles": "COc1ccc(NS(=O)(=O)c2cccc3c(N(C)C)cccc23)cc1N1CCNCC1", "values": [{"measurement": "Activity", "setting": "[1]", "result": 52, "unit": "a.u."}, {"measurement": "Ki", "setting": "[2]", "result": 8, "unit": "nM"}]}
{"smiles": "COc1ccc(N(CCCCNS(=O)(=O)c2cccc3c(N(C)C)cccc23)S(=O)(=O)c2sc3ccc(Cl)cc3c2C)cc1N1CCNCC1", "values": [{"measurement": "Activity", "setting": "[1]", "result": 221, "unit": "a.u."}, {"measurement": "Ki", "setting": "[2]", "result": 747, "unit": "nM"}]}
{"smiles": "COc1ccc(N(CCCCCCCCNS(=O)(=O)c2cccc3c(N(C)C)cccc23)S(=O)(=O)c2sc3ccc(Cl)cc3c2C)cc1N1CCNCC1", "values": [{"measurement": "Activity", "setting": "[1]", "result": "> 1000", "unit": "a.u."}, {"measurement": "Ki", "setting": "[2]", "result": 215, "unit": "nM"}]}
{"smiles": "COc1ccc(NS(=O)(=O)c2cccc3c(N(C)C)cccc23)cc1N1CCN(CCCCCCNS(=O)(=O)c2cccc3c(N(C)C)cccc23)CC1", "values": [{"measurement": "Activity", "setting": "[1]", "result": 287, "unit": "a.u."}, {"measurement": "Ki", "setting": "[2]", "result": 554, "unit": "nM"}]}
{"smiles": "COc1ccc(NS(=O)(=O)c2cccc3c(N(C)C)cccc23)cc1N1CCN(CCCCCCCCNS(=O)(=O)c2cccc3c(N(C)C)cccc23)CC1", "values": [{"measurement": "Activity", "setting": "[1]", "result": 450, "unit": "a.u."}, {"measurement": "Ki", "setting": "[2]", "result": 194, "unit": "nM"}]}
{"smiles": "COc1ccc(NS(=O)(=O)c2sc3ccc(Cl)cc3c2C)cc1N1CCN(CCCCCCNC(=O)CCCC[C@@H]2SC[C@@H]3NC(=O)N[C@@H]32)CC1", "values": [{"measurement": "Ki", "setting": "[2]", "result": 90, "unit": "nM"}]}
{"smiles": "COc1ccc(NS(=O)(=O)c2ccc(-c3ncc(-c4ccc(N(C)C)cc4)o3)cc2)cc1N1CCNCC1", "values": [{"measurement": "Activity", "setting": "[3]", "result": "inactive"}, {"measurement": "Ki", "setting": "[2]", "result": 523, "unit": "nM"}]}
